According to ChEMBL document CHEMBL4000227, “Structure activity relationships of benzylproline-derived inhibitors of the glutamine transporter ASCT2” (Bioorg Med Chem Lett, 2017):
The source made the active and inactive calls. The calls are words filed in the database; no cut-off is given here.

Assays:
Format in all cases: cell-based
[1] = target: T1, Amino acid transporter (Rattus norvegicus) (UniProt Q9Z1J7); test: Inhibition of rat ASCT2 expressed in HEK293 cells assessed as inhibition of L-alanine/Na+ exchange by measuring reduction in SCN anion inward current at 1 mM in presence of NaCl and NaSCN by whole cell patch-clamp method
T1 sequence (whole entry): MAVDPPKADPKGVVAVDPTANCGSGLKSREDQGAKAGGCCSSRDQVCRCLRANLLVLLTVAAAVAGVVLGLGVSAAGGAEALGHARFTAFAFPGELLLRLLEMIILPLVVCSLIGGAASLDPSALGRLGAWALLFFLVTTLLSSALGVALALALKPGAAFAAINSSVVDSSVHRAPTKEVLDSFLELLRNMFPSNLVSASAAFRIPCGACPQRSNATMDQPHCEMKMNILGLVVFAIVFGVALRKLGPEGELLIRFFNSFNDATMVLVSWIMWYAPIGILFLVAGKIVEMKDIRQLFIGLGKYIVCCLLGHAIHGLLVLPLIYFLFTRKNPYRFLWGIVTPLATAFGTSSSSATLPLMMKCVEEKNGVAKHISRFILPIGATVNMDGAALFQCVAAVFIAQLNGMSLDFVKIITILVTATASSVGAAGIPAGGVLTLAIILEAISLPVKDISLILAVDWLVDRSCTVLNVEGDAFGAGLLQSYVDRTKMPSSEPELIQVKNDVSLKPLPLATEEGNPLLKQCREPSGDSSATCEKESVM
How it was run: (§1)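 Rat ASCT2 transiently transfected into HEK293T cells (no detectable endogenous ASCT2); whole-cell recording at 0 mV with 140 mM external NaCl, 135 mM internal NaSCN, 10 mM internal alanine. Compound applied at 1 mM; current expressed relative to saturating alanine response, saturating current calculated as I/Imax = c/(c+Km). Outward current taken as inhibition of leak anion conductance.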

[2] = target: T1, Amino acid transporter (Rattus norvegicus); test: Inhibition of rat ASCT2 expressed in HEK293 cells assessed as outward current by measuring reduction in SCN anion inward current at 1 mM in presence of NaCl and NaSCN by whole cell patch-clamp method; how it was run: as §1
Amino acid transporter = target: T2, Amino acid transporter (Rattus norvegicus, UniProt Q9Z1J7); test: Inhibition of rat ASCT2 expressed in HEK293 cells assessed as inhibition of L-alanine/Na+ exchange by measuring reduction in SCN anion inward current in presence of NaCl and NaSCN by whole cell patch-clamp method; conditions: read-out: Ki(app)
T2 sequence (Q9Z1J7 whole entry): T1 sequence (whole entry)

Row | Imax [1] [%] | inhibition [2] | Ki (Amino acid transporter) [µM] | SMILES
1 | 59 | Active | 38 | Cc1ccccc1C[C@H]1CNC(C(=O)O)C1 (single isomer, unassigned)
2 | 67 | Active | 177 | O=C(O)C1C[C@@H](Cc2cccc(F)c2)CN1 (single isomer, unassigned)
3 | 61 | Active |  | O=C(O)C1C[C@@H](Cc2ccccc2[N+](=O)[O-])CN1 (single isomer, unassigned)
4 | 55 | Active |  | O=C(O)C1C[C@@H](Cc2ccccc2Br)CN1 (single isomer, unassigned)
5 | 52 |  | 2000 | O=C(O)C1C[C@@H](Cc2ccccc2)CN1 (single isomer, unassigned)
6 | 56 | Active | 30 | O=C(O)[C@@H]1C[C@@H](Cc2ccc(Cl)cc2Cl)CN1
7 | 61 | Active | 83 to 87 | O=C(O)C1C[C@@H](Cc2ccccc2F)CN1 (single isomer, unassigned)
8 | 57 | Active | 190 | O=C(O)C1C[C@@H](Cc2ccc(F)cc2)CN1 (single isomer, unassigned)
9 | 49 | Active | 220 | O=C(O)C1C[C@@H](Cc2ccccc2C(F)(F)F)CN1 (single isomer, unassigned)
10 | 43 | Active |  | O=C(O)C1C[C@@H](Cc2cccc(C(F)(F)F)c2)CN1 (single isomer, unassigned)
11 | 46 | Active | 195 | O=C(O)C1C[C@@H](Cc2ccccc2Cl)CN1 (single isomer, unassigned)
12 | 47 | Active |  | O=C(O)C1C[C@@H](Cc2ccc(C(F)(F)F)cc2)CN1 (single isomer, unassigned)
13 | 51 | Active | 73 | O=C(O)C1C[C@@H](Cc2ccc(F)c(F)c2)CN1 (single isomer, unassigned)

Row | SMILES | Imax [1] [%] | inhibition [2] | Ki (Amino acid transporter) [µM]
14 | O=C(O)[C@@H]1C[C@@H](Cc2ccc(-c3ccccc3)cc2)CN1 | 57 | Active | 3
